Assay results from different studies.
Lines come from different studies, so protocols differ.
Target: Receptor-type tyrosine-protein kinase FLT3 (FLT3, Homo sapiens, UniProt P36888)
Sequence (P36888 27-993, as in one of the studies): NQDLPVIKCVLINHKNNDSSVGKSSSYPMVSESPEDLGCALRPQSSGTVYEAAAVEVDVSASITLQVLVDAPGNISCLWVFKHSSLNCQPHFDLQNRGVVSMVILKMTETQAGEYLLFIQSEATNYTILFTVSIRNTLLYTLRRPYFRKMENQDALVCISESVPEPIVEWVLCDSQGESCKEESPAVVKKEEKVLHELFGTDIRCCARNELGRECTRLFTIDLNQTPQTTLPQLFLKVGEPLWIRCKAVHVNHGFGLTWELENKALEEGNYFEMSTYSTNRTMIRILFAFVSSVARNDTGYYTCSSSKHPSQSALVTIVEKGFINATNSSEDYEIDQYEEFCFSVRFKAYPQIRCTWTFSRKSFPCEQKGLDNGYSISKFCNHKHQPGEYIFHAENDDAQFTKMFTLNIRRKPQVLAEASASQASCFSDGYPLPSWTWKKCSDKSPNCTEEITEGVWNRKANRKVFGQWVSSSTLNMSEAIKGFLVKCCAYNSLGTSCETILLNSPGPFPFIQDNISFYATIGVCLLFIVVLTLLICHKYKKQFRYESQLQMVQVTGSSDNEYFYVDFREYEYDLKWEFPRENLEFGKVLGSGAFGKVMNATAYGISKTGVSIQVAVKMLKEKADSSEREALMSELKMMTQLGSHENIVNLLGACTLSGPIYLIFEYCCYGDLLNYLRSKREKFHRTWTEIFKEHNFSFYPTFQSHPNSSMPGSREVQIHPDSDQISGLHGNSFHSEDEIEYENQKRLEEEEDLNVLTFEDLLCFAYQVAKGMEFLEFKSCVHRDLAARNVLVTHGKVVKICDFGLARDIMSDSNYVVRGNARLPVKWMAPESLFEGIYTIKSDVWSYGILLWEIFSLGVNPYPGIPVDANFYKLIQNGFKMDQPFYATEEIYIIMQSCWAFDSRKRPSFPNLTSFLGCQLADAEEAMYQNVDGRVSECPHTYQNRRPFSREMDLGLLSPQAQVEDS

Compound	test	endpoint	value
C[C@H](Nc1ccnc(Nc2cccc(-c3cccnc3)c2)n1)C(=O)O	enzyme activity, inhibitor	IC50	> 23000 nM
Cc1ccc(C(=O)Nc2ccc(Oc3cc4cnn(C)c4cc3-c3cn[nH]c3)c(F)c2)c(=O)n1-c1ccc(F)cc1	cell growth or viability, ATP luminescence	IC50	7 nM
CN(C)c1ncnc(-c2ccc3nc(Nc4cc(CN5CCN(C(=O)CC(F)(F)F)CC5)ccn4)[nH]c3c2)c1Cl	target engagement in cells, BRET	EC50	> 50000 nM
Cc1cc(Nc2cc3ncccc3c(N[C@@H]3C[C@H]4CC[C@@H](C3)N4CCC#N)n2)n[nH]1	target engagement in cells, inhibitor, BRET	IC50	2000 nM
c1cc(Nc2nccc(NC3CCCCC3)n2)cc(-c2ncco2)c1	enzyme activity, inhibitor	IC50	336 nM
C[C@H](c1ccnc(Nc2nc3ccc(-c4cc(N(C)C)ncn4)cc3[nH]2)c1)N1CCN(C(=O)CC(F)(F)F)CC1	target engagement in cells, BRET	EC50	22000 nM
COc1ccc2c(Oc3ccc4c(C(=O)Nc5ccccc5N)cccc4c3)ccnc2c1	enzyme activity, inhibitor	IC50	> 500 nM
Cc1cc(Nc2cc(CN3CCOCC3)c3nc(C)c(Cc4ccc(Cl)cc4F)n3n2)n[nH]1	enzyme activity, inhibitor, TR-FRET	IC50	4 nM
CCCNc1ccnc(Nc2cccc(-c3cccnc3)c2)n1	enzyme activity, inhibitor	IC50	< 6 nM
CN(C)c1ccc(C=C2C(=O)Nc3ccccc32)cc1	enzyme activity, inhibitor, radiometric	IC50	70 nM
